Measurements: ChEMBL document CHEMBL1687724, “Roles of NF-kappaB activation and peroxisome proliferator-activated receptor gamma inhibition in the effect of rifampin on inducible nitric oxide synthase transcription in human lung epithelial cells” (Antimicrob Agents Chemother, 2009)
Calls of active or inactive are those of the source. The calls are words filed in the database; no cut-off is given here.

What was measured:
A549 [1] = test: Effect on NF-kappaB activation in 100 ng/ml IL-1beta, TNF-alpha and IFN-gamma-stimulated human A549 cells assessed as degradation of inhibitory subunit IkappaB at 50 ug/ml by Western blot analysis; assay type: functional, cell-based
Summary of the method: (§1)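 A549 cells (2 × 10⁶/dish) starved 24 h, then exposed to cytokine mix (100 ng/ml each) ± rifampin 50 μg/ml, or rifampin alone; lysates taken over time (30 min to 3 h), 20–30 μg protein immunoblotted for IκB, ECL detection, densitometry; three experiments.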

HT-29 = test: Effect on iNOS expression in human HT-29 cells assessed as increase in 100 ng/ml IL1-beta, TNF-alpha and IFN-gamma-stimulated iNOS […] expression normalized to beta-actin expression level at 10 to 50 ug/ml after 24 hrs by Western blot analysis; assay type: functional, cell-based
A549 [2] = test: Induction of NF-kappaB activation in IL1-beta, TNF-alpha and IFN-gamma-stimulated human A549 cells assessed as fold increase in NF-kappaB/DNA binding at 50 ug/ml by electrophoretic mobility shift assay; assay type: functional
Summary of the method: (§2)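 Nuclear extracts from A549 cells 2 h after cytokine mix (IL-1β, TNF-α, IFN-γ) ± rifampin 50 μg/ml; 2 μl extract bound to biotin-labeled NF-κB consensus probe, 5% native PAGE in TBE, streptavidin-HRP chemiluminescence; specificity checked with cold NF-κB oligonucleotide.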

A549 [3] = test: Effect on STAT-1 phosphorylation in human A549 cells assessed as increase in IL1-beta, TNF-alpha and IFN-gamma-induced phosphorylation at 50 ug/ml after 15 to 30 mins by Western immunoblotting analysis; assay type: functional, cell-based
Summary of the method: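 A549 cells starved 24 h in serum- and antibiotic-free medium, treated with cytokine mix (IL-1β, TNF-α, IFN-γ) ± rifampin; total lysates immunoblotted (10% SDS-PAGE, PVDF) with rabbit anti-phospho-STAT-1; ECL detection with densitometry.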

A549 [4] = test: Induction of iNOS expression in human A549 cells at 25 to 50 ug/ml by Western blot analysis in presence of IFN-gamma; assay type: functional, cell-based
Summary of the method: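 A549 cells starved 24 h, then given rifampin with IFN-γ, each agent alone, or cytokine mix; total cell extracts prepared 20 h after stimulation and immunoblotted with rabbit anti-iNOS, ECL detection.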

A549 [5] = test: Induction of iNOS expression in human A549 cells at 25 to 50 ug/ml by Western blot analysis; assay type: functional, cell-based
A549 [6] = test: Effect on NF-kappaB activation in human A549 cells assessed as degradation of inhibitory subunit IkappaB after 30 mins at 50 ug/ml by Western blot analysis; assay type: functional, cell-based; summary of the method: as §1
A549 [7] = test: Induction of NF-kappaB activation in human A549 cells assessed as fold increase in NF-kappaB/DNA binding at 50 ug/ml by electrophoretic mobility shift assay; assay type: functional, cell-based; summary of the method: as §2
A549 [8] = test: Effect on p38 phosphorylation in human A549 cells assessed as increase in IL1-beta, TNF-alpha and IFN-gamma-induced phosphorylation at 50 ug/ml after 15 to 30 mins by Western immunoblotting analysis; assay type: functional, cell-based
Summary of the method: (§3)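 A549 cells serum/antibiotic-starved 24 h, then given cytokine mix (IL-1β, TNF-α, IFN-γ) with or without rifampin (50 μg/ml); total lysates at 15, 30, 60 min; 20–30 μg protein on 10% SDS-PAGE, immunoblotted for phospho-ERK1/2, phospho-JNK, phospho-p38 and total forms; ECL detection, densitometry.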

A549 [9] = test: Effect on iNOS expression in human A549 cells assessed as fold increase in 100 ng/ml IL1-beta, TNF-alpha and IFN-gamma-stimulated iNOS mRNA expression at 50 ug/ml after 19 hrs by TaqMan real-time RT-PCR relative to control; assay type: functional
Summary of the method: (§4)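 A549 cells starved 24 h, then 19 h with cytokine mix (100 ng/ml each) ± rifampin 10 or 50 μg/ml (DMSO stock diluted ≥1:1,000); 2 μg total RNA reverse transcribed (random hexamers), iNOS by TaqMan real-time RT-PCR normalized to β-actin; medium-only control set to 1; four experiments, mean ± SEM.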

A549 [10] = test: Effect on iNOS expression in human A549 cells assessed as fold increase in 100 ng/ml IL1-beta, TNF-alpha and IFN-gamma-stimulated iNOS mRNA expression at 10 ug/ml after 19 hrs by TaqMan real-time RT-PCR relative to control; assay type: functional; summary of the method: as §4
[11] = biological target: Nitric oxide synthase, inducible (Homo sapiens) (UniProt P35228); test: Effect on iNOS in human A549 cells assessed as increase in iNOS mRNA expression at 50 ug/ml after 19 hrs by TaqMan real-time RT-PCR relative to control; assay type: cell-based; summary of the method: as §4
A549 [12] = test: Effect on NF-kappaB activation in 100 ng/ml IL-1beta, TNF-alpha and IFN-gamma-stimulated human A549 cells assessed as degradation of inhibitory subunit IkappaB measured upto 3 hrs at 50 ug/ml by Western blot analysis; assay type: functional, cell-based; summary of the method: as §1
DLD-1 = test: Effect on iNOS expression in human DLD1 cells assessed as increase in 100 ng/ml IL1-beta, TNF-alpha and IFN-gamma-stimulated iNOS […] expression normalized to beta-actin expression level at 10 to 50 ug/ml after 24 hrs by Western blot analysis; assay type: functional, cell-based
A549 [13] = test: Effect on JNK phosphorylation in human A549 cells assessed as increase in IL1-beta, TNF-alpha and IFN-gamma-induced phosphorylation at 50 ug/ml after 15 to 30 mins by Western immunoblotting analysis; assay type: functional, cell-based; summary of the method: as §3
A549 [14] = test: Reduction in PPARgamma expression in human A549 cells assessed as increase in 100 ng/ml IL1-beta, TNF-alpha and IFN-gamma-induced PPARgamma down regulation normalized to beta-actin expression level at 50 ug/ml by Western blot analysis; assay type: functional, cell-based
Summary of the method: (§5)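 A549 cells starved 24 h, then 24 h with medium, cytokine mix (100 ng/ml each), or mix plus graded rifampin; whole-cell extracts immunoblotted with mouse anti-PPARγ, signal normalized to β-actin by densitometry; five experiments, mean ± SEM, unpaired t test.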

A549 [15] = test: Effect on PPARgamma expression in human A549 cells assessed as decrease in PPARgamma expression normalized to beta-actin expression level at 50 ug/ml by Western blot analysis; assay type: functional, cell-based; summary of the method: as §5
[16] = Cmax in serum of human patient undergoing fibre-optic bronchoscopy at 600 mg, po administered as single dose; assay type: ADME, organism-based; set-up: dose 600 mg, route oral
A549 [17] = test: Effect on ERK1/2 phosphorylation in human A549 cells assessed as increase in IL1-beta, TNF-alpha and IFN-gamma-induced phosphorylation at 50 ug/ml after 15 to 30 mins by Western immunoblotting analysis; assay type: functional, cell-based; summary of the method: as §3

Sequence of Nitric oxide synthase, inducible (Homo sapiens) (P35228 whole entry): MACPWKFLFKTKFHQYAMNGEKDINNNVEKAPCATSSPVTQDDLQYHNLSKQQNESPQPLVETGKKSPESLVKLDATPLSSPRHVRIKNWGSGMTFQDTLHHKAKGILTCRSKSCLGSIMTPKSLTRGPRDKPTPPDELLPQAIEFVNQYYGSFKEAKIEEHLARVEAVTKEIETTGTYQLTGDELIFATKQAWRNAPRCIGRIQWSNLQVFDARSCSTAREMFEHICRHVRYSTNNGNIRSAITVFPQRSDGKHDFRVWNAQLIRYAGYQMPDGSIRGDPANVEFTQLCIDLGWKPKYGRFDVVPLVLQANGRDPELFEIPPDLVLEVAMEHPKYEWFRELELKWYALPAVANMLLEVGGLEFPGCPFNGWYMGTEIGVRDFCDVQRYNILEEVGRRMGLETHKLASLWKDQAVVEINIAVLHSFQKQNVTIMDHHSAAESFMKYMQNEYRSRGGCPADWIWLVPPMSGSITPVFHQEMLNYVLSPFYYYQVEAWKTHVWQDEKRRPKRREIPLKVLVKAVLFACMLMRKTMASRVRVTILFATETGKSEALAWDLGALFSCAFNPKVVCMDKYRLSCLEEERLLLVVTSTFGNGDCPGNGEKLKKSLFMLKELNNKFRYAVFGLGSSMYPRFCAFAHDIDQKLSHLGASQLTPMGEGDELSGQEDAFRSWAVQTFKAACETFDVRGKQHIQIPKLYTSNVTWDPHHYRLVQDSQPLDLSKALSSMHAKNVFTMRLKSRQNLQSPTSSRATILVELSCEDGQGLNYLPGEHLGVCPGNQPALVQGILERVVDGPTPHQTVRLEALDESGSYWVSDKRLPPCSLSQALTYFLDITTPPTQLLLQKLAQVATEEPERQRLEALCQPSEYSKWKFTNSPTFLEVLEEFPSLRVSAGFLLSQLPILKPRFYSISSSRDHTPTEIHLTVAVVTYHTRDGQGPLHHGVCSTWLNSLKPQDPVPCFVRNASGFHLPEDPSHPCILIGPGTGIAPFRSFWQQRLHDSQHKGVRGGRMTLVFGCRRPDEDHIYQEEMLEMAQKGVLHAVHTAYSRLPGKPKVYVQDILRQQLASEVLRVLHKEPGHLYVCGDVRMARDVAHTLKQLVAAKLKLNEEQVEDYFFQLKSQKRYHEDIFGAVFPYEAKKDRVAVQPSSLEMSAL

CO[C@H]1/C=C/O[C@@]2(C)Oc3c(C)c(O)c4c(O)c(c(/C=N/N5CCN(C)CC5)c(O)c4c3C2=O)NC(=O)/C(C)=C\C=C\[C@H](C)[C@H](O)[C@@H](C)[C@@H](O)[C@@H](C)[C@H](OC(C)=O)[C@@H]1C [RIFAMPIN]
Activity (A549 [1]): Active | Activity (HT-29): Dose-dependent effect | fold change (FC) (A549 [2]): 2.1 | Activity (A549 [3]): inactive | Activity (A549 [4]): Active | Activity (A549 [5]): inactive | Activity (A549 [6]): Active | Activity (A549 [7]): Active | Activity (A549 [8]): inactive | fold change (FC) (A549 [9]): 4 | fold change (FC) (A549 [10]): 1.9 | Activity [11]: inactive | Activity (A549 [12]): Active | Activity (DLD-1): inactive | Activity (A549 [13]): inactive | Activity (A549 [14]): Active | Activity (A549 [15]): inactive | Cmax [16]: 15000 ng/mL | Activity (A549 [17]): inactive
